# Measured values as given in ChEMBL document CHEMBL4706684, “Discovering High Potent Hsp90 Inhibitors as Antinasopharyngeal Carcinoma Agents through Fragment Assembling Approach” (J Med Chem, 2021).
# Active and inactive are the calls of the source. The calls are words filed in the database; no cut-off is given here.
# Legend:
# CNE-2 [1] = assay: Induction of apoptosis in human CNE-2 cells overexpressing HSP90 assessed as early apoptosis cells level at 70 nM incubated for 12 hrs by Annexin-V/FITC staining based FACS analysis (reference value: 3.1%); assay type: cell-based; conditions: cne-2, 12 h, 0.07 µM
# CNE-2 [2] = assay: Induction of apoptosis in human CNE-2 cells assessed as Bcl-XL degradation at 70 nM incubated for 24 hrs in presence of HSP90-alpha siRNA by immunoblot analysis; assay type: functional, cell-based
# Method in brief: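 CNE2 cells were transiently transfected with Hsp90 siRNA (siHsp90-1 or siHsp90-2) at 150 nM final using Lipofectamine 2000. They were then incubated with inhibitor for 24 h and immunoblotted: RIPA lysis, 8–12% SDS-PAGE, PVDF, overnight primary antibodies, HRP secondaries, chemiluminescence, actin as loading control.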
# CNE-2 [3] = assay: Induction of apoptosis in human CNE-2 cells assessed as early apoptosis cells level at 200 nM incubated for 12 hrs by Annexin-V/FITC staining based FACS analysis (reference value: 1.45%); assay type: cell-based; conditions: cne-2, 12 h, 0.2 µM
# CNE-2 [4] = assay: Antitumor activity against human CNE-2 cells xenografted in nu/nu mouse assessed as inhibition of tumor growth at 1 mg/kg, po for 32 days; assay type: functional, organism-based; conditions: time 32.0 day
# CNE-2 [5] = assay: Antitumor activity against human CNE-2 cells xenografted in nu/nu mouse assessed as inhibition of tumor growth at 1 mg/kg, ip for 32 days; assay type: functional, organism-based; conditions: time 32.0 day
# CNE-2 [6] = assay: Induction of apoptosis in human CNE-2 cells assessed as early apoptosis cells level at 500 nM incubated for 12 hrs by Annexin-V/FITC staining based FACS analysis (reference value: 1.45%); assay type: cell-based; conditions: cne-2, 12 h, 0.5 µM
# CNE-2 [7] = assay: Induction of apoptosis in human CNE-2 cells assessed as viable cells level at 500 nM incubated for 12 hrs by Annexin-V/FITC staining based FACS analysis (reference value: 96.7%); assay type: cell-based; conditions: read-out: Activity
# Method in brief: (§1)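 CNE2 cells (RPMI 1640 with 10% FBS) were seeded at 5 × 10⁴ cells per well. After 24 h they were treated with compound in 0.05% DMSO for 12 h. Cells were then washed twice with PBS, pelleted, and stained in binding buffer with Annexin V-FITC and PI for flow cytometry.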
# CNE-2 [8] = assay: Induction of apoptosis in human CNE-2 cells assessed as viable cells level at 70 nM incubated for 12 hrs by Annexin-V/FITC staining based FACS analysis (reference value: 93.2%); assay type: cell-based; conditions: read-out: Activity; method in brief: as §1
# CNE-2 [9] = assay: Induction of apoptosis in human CNE-2 cells assessed as Bcl-XL degradation at 70 nM incubated for 24 hrs in presence of HSP90-beta siRNA by immunoblot analysis; assay type: functional, cell-based
# CNE-2 [10] = assay: Induction of apoptosis in human CNE-2 cells assessed as early apoptosis cells level at 50 nM incubated for 12 hrs by Annexin-V/FITC staining based FACS analysis (reference value: 1.45%); assay type: cell-based; conditions: cne-2, 12 h, 0.05 µM
# CNE-2 [11] = assay: Induction of apoptosis in human CNE-2 cells assessed as late apoptosis cells level at 100 nM incubated for 12 hrs by Annexin-V/FITC staining based FACS analysis (reference value: 1.45%); assay type: cell-based; conditions: cne-2, 12 h, 0.1 µM
# [12] = Binding affinity to HSP90-alpha L107G mutant (unknown origin) expressed in Escherichia coli BL21 by SPR assay; parameters: species or system Homo sapiens
# Method in brief: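 SPR on a Biacore T200 at 25 °C with running buffer PBST (PBS pH 7.4, 0.005% Tween-20). Protein at 20 μg/mL in 10 mM sodium acetate pH 5.0 was immobilized on a CM5 chip, which was equilibrated overnight in PBST. Inhibitor serially diluted from 10 μM was injected at 30 μL/min with 120 s contact and 120 s dissociation.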
# CNE-2 [13] = assay: Induction of apoptosis in human CNE-2 cells overexpressing HSP90 assessed as viable cells level at 70 nM incubated for 12 hrs by Annexin-V/FITC staining based FACS analysis (reference value: 93.2%); assay type: cell-based; conditions: read-out: Activity
# CNE-2 [14] = assay: Induction of apoptosis in human CNE-2 cells assessed as early apoptosis cells level at 70 nM incubated for 12 hrs by Annexin-V/FITC staining based FACS analysis (reference value: 3.1%); assay type: cell-based; conditions: cne-2, 12 h, 0.07 µM
# CNE-2 [15] = assay: Induction of apoptosis in human CNE-2 cells assessed as reduction in HER2 protein level at 500 nM incubated for 24 hrs by immunoblot analysis; assay type: functional, cell-based
# Method in brief: (§2)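 CNE2 cells (RPMI 1640, 10% FBS, 37 °C, 5% CO₂) were incubated with inhibitor for 24 h, then lysed in RIPA buffer on ice for 30 min. Lysates were run on 8–12% SDS-PAGE and transferred to PVDF. Membranes were blocked with 5% milk and probed with primary antibodies overnight, then HRP secondaries. Detection was by chemiluminescence with actin as loading control.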
# [16] = molecular target: T1, Heat shock protein HSP 90-alpha (Homo sapiens, UniProt P07900); assay: Potency index, ratio of IC50 for 17-AAG to IC50 for inhibition of HSP90-alpha (unknown origin) expressed in Escherichia coli BL21 assessed as reduction in ATPase activity in presence of PEP, NADH and ATP by pyruvate kinase/lactic dehydrogenase based coupled enzyme assay
# Method in brief: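 The reaction was started with 2 μM Hsp90 at 37 °C and followed as the decrease in absorbance at 340 nm. Compounds were added to the reaction mixture, with 17-AAG as reference.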
# [17] = molecular target: T1, Heat shock protein HSP 90-alpha; assay: Inhibition of HSP90-alpha in human CNE-2 cells assessed as reduction in PKB protein levels at 20 to 500 nM incubated for 24 hrs by immunoblot analysis; assay type: cell-based; conditions: dose 20-500 nM; method in brief: as §2
# CNE-2 [18] = assay: Induction of apoptosis in human CNE-2 cells assessed as necrosis cells level at 200 nM incubated for 12 hrs by Annexin-V/FITC staining based FACS analysis (reference value: 1.45%); assay type: cell-based; conditions: cne-2, 12 h, 0.2 µM
# [19] = molecular target: T1, Heat shock protein HSP 90-alpha; assay: Inhibition of HSP90-alpha (unknown origin) expressed in Escherichia coli BL21 assessed as reduction in ATPase activity in presence of PEP, NADH and ATP by pyruvate kinase/lactic dehydrogenase based coupled enzyme assay
# [20] = molecular target: Heat shock protein HSP 90-beta (Homo sapiens, UniProt P08238); assay: Inhibition of HSP90-beta (unknown origin) expressed in Escherichia coli BL21 assessed as reduction in ATPase activity in presence of PEP, NADH and ATP by pyruvate kinase/lactic dehydrogenase based coupled enzyme assay
# CNE-2 [21] = assay: Induction of apoptosis in human CNE-2 cells assessed as viable cells level at 50 nM incubated for 12 hrs by Annexin-V/FITC staining based FACS analysis (reference value: 96.7%); assay type: cell-based; conditions: read-out: Activity; method in brief: as §1
# CNE-2 [22] = assay: Antitumor activity against human CNE-2 cells xenografted in nu/nu mouse assessed as induction of tumor size shrinkage at 1 mg/kg, po for 32 days; assay type: functional, organism-based; conditions: time 32.0 day
# CNE-2 [23] = assay: Induction of apoptosis in human CNE-2 cells assessed as early apoptosis cells level at 100 nM incubated for 12 hrs by Annexin-V/FITC staining based FACS analysis (reference value: 1.45%); assay type: cell-based; conditions: cne-2, 12 h, 0.1 µM
# CNE-2 [24] = assay: Induction of apoptosis in human CNE-2 cells assessed as early apoptosis cells level at 20 nM incubated for 12 hrs by Annexin-V/FITC staining based FACS analysis (reference value: 1.45%); assay type: cell-based; conditions: cne-2, 12 h, 0.02 µM
# Chain of Heat shock protein HSP 90-beta (P08238 whole entry): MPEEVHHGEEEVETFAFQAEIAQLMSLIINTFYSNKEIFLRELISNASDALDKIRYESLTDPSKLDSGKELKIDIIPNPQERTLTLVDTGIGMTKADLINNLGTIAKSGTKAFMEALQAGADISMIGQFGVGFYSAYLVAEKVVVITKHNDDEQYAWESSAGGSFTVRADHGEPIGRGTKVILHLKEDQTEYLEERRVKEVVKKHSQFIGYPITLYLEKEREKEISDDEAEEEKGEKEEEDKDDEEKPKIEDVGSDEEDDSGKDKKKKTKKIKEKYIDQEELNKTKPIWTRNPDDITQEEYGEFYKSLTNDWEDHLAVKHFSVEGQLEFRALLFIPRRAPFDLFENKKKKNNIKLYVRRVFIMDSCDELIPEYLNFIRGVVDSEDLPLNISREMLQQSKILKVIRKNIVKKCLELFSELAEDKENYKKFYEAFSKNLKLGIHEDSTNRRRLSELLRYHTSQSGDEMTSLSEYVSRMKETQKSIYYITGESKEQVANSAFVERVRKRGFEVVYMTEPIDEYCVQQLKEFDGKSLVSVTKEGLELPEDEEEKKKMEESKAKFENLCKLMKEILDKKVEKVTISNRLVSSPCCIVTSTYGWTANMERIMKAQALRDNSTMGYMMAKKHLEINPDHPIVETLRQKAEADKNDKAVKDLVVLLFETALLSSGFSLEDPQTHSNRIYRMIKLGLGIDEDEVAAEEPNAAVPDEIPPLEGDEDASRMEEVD
compound,measurement,setting,value
CC(C)(C)c1ccc(Cn2cc(-c3cc(O)c(O)c(O)c3)nn2)cc1,Activity,CNE-2 [1],3.96%
same,Activity,CNE-2 [2],inactive
same,Activity,CNE-2 [3],13%
same,TGI,CNE-2 [4],Active
same,TGI,CNE-2 [5],Active
same,Activity,CNE-2 [6],33.6%
same,viability at 0.5 µM,CNE-2 [7],32%
same,viability at 0.07 µM,CNE-2 [8],75%
same,Activity,CNE-2 [9],inactive
same,Activity,CNE-2 [10],7.17%
same,Activity,CNE-2 [11],15.6%
same,Kd,[12],29100 nM
same,viability at 0.07 µM,CNE-2 [13],94%
same,Activity,CNE-2 [14],13.7%
same,Activity,CNE-2 [15],Active
same,Ratio IC50,[16],5
same,inhibition,[17],Active
same,Activity,CNE-2 [18],0.3%
same,IC50,[19],160 nM
same,IC50,[20],180 nM
same,viability at 0.05 µM,CNE-2 [21],77.2%
same,Activity,CNE-2 [22],Active
same,Activity,CNE-2 [23],6.22%
same,Activity,CNE-2 [24],4.08%
